Source: ChEMBL document CHEMBL3352043, “Discovery of small-molecule inhibitors selectively targeting the DNA-binding domain of the human androgen receptor” (J Med Chem, 2014)
Positions count from the first letter of the chain named. Active and inactive are the calls of the source. The rule behind the calls is not given here.

Key:
[1] = target: T1, Androgen receptor (Homo sapiens) (UniProt P10275); assay: Inhibition of androgen receptor V7 (unknown origin) expressed in human PC3 cells assessed as inhibition of transcription activity after 24 hrs by luciferase reporter gene assay; assay type: cell-based; conditions: PC-3
T1 sequence (whole entry): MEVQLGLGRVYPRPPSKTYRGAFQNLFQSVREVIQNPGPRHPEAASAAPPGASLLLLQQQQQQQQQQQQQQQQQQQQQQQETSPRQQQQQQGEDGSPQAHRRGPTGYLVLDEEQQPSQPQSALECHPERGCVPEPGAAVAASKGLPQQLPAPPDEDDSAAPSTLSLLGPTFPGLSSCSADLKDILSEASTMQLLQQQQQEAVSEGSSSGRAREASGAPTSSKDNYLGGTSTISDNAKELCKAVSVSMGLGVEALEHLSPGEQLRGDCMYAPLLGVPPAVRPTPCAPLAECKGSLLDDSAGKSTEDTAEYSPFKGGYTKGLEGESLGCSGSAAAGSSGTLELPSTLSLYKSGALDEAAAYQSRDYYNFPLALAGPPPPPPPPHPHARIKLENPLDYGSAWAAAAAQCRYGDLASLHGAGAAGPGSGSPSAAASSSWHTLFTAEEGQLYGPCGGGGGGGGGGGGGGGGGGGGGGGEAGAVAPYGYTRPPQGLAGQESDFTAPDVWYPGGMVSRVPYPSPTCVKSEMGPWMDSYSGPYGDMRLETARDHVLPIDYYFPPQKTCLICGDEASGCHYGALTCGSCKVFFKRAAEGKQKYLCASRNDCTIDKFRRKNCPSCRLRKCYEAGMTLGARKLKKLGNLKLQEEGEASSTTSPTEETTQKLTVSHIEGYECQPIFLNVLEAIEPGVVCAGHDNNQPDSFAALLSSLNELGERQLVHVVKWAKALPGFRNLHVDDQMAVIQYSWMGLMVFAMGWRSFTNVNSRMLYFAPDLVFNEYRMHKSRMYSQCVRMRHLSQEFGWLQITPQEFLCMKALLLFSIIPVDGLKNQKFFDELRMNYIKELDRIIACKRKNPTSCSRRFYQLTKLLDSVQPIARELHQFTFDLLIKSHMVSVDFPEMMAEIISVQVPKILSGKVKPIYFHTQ
Method in brief: (§1)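 PC3 cells were starved 5 days in RPMI 1640 with 5% charcoal-stripped serum and seeded at 5000 cells/well. After 24 h they were cotransfected with AR-V7 or hAR mutant plasmid plus 50 ng ARR3tk-luciferase. At 48 h post-transfection, compounds were added for 24 h with 0.1 nM R1881. Luminescence was read from passive-lysis-buffer lysates; mutant tests used 10 μM.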

[2] = target: T2, Glucocorticoid receptor (Homo sapiens) (UniProt P04150); assay: Inhibition of glucocorticoid receptor (unknown origin) transcriptional activity at […]
T2 sequence (whole entry): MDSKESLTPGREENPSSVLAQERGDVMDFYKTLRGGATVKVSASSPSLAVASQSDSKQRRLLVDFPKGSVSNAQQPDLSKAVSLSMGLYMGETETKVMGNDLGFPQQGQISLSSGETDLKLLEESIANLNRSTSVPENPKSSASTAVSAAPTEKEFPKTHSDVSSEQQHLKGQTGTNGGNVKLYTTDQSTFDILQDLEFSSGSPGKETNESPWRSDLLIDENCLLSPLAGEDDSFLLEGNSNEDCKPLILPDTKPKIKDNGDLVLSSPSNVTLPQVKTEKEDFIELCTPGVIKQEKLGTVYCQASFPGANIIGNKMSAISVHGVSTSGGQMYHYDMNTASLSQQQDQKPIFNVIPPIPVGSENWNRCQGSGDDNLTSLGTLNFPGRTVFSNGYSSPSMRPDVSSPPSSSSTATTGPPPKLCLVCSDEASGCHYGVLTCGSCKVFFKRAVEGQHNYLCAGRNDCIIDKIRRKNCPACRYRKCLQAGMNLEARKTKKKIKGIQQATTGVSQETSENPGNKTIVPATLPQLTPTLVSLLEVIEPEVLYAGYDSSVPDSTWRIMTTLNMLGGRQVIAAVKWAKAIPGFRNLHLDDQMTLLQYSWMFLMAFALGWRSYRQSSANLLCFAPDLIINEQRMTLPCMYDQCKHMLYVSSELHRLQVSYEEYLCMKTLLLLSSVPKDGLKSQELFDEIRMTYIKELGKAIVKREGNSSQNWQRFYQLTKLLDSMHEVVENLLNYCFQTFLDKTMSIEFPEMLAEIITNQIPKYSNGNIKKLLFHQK
Method in brief: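 PC3 cells were starved 5 days in RPMI 1640 with 5% charcoal-stripped serum. They were cotransfected with GR or PR plasmid plus 50 ng ARR3tk-luciferase, and 48 h later treated with compound for 24 h. Stimulation was 1 nM dexamethasone (GR) or progesterone (PR). Luciferase luminescence was read from cell lysates.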

[3] = tested on: T3, Androgen receptor (Homo sapiens), P10275 [Q592D]; assay: Inhibition of human androgen receptor Q592D mutant expressed in human PC3 cells assessed as inhibition of transcription activity after 24 hrs by luciferase reporter gene assay; assay type: cell-based; conditions: PC-3; method in brief: as §1
T3 sequence (whole entry): T1 sequence (whole entry) with Q592D

| Compound | inhibition [1] | inhibition [2] | inhibition [3] |
| --- | --- | --- | --- |
| c1ccc(-c2csc(N3CCOCC3)n2)cc1 | Dose-dependent effect | inactive | inactive |
| Brc1ncn(-c2csc(N3CCOCC3)n2)c1Br | Dose-dependent effect | inactive | inactive |
